Results gathered from unrelated publications.
Lines come from different studies, so protocols differ.

Compound | target or system | test | setting | measurement | result
COc1cc(-c2ccc(-c3ccc(C(=N)N)nc3)s2)cc(OC)c1OC | NCI/ADR-RES | cell growth or viability, SRB | – | GI50 | 5.2 µM
COc1cc(C=Cc2cc(-c3ccc(N(C)C)cc3)nc(O)n2)ccc1O | – | DPPH scavenging | 100 µg/mL | inhibition | 71.7%
CCN(O)N=Nc1ccc(S(=O)(=O)Nc2cc(C)on2)cc1 | – | DPPH scavenging, absorbance | 300 µg/mL | inhibition | 40.5%
O=C1O[C@H]([C@@H](O)CO)C(O)=C1O | – | DPPH scavenging, absorbance | 160 µM | inhibition | 70.9%
CCN(O)N=Nc1ccc(S(=O)(=O)Nc2onc(C)c2C)cc1 | – | DPPH scavenging, absorbance | 120 µg/mL | inhibition | 22.5%
O=C(Nc1ccc2c(c1)OC(F)(F)O2)Nc1ccc(Cl)c(C(F)(F)F)c1 | Salmonella | microbial growth | clinical isolate | MIC | > 100 µM
Cn1nnc2c(C(N)=O)ncn2c1=O | MGC-803 | cell growth or viability | – | EC50 | 356 µM
Oc1ccc(Br)cc1C=NCCN1CCOCC1 | – | DPPH scavenging, absorbance | 80 µM | inhibition | 17.4%
O=C1O[C@H]([C@@H](O)CO)C(O)=C1O | – | DPPH scavenging | 100 µg/mL | inhibition | 81.3%
O=S(=O)(Nc1nccs1)c1ccc(N=NN(O)c2ccccc2)cc1 | – | DPPH scavenging, absorbance | 20 µg/mL | inhibition | 24.1%
COc1cc(C=Cc2cc(-c3ccccc3)nc(O)n2)ccc1O | – | DPPH scavenging | 12.5 µg/mL | inhibition | 38.3%
CCCN(O)N=Nc1ccc(S(=O)(=O)Nc2cc(C)on2)cc1 | – | DPPH scavenging, absorbance | 300 µg/mL | inhibition | 27.6%
